Source: ChEMBL document CHEMBL3351702, “Design, synthesis and characterization of fluoro substituted novel pyrazolylpyrazolines scaffold and their pharmacological screening” (Eur J Med Chem, 2014)
In brackets after ≈: the same amount, converted by molar mass.

Key:
Escherichia coli = experiment: Antimicrobial activity against Escherichia coli MTCC 443 assessed as absence of visible growth after 24 to 48 hrs by broth micro dilution method; assay type: functional
Bacillus subtilis = experiment: Antimicrobial activity against Bacillus subtilis MTCC 441 assessed as absence of visible growth after 24 to 48 hrs by broth micro dilution method; assay type: functional
Vibrio cholerae = experiment: Antimicrobial activity against Vibrio cholerae MTCC 3906 assessed as absence of visible growth after 24 to 48 hrs by broth micro dilution method; assay type: functional
Salmonella typhi = experiment: Antimicrobial activity against Salmonella typhi MTCC 98 assessed as absence of visible growth after 24 to 48 hrs by broth micro dilution method; assay type: functional, Salmonella enterica subsp. enterica serovar Typhi; conditions: Salmonella enterica
Streptococcus pneumoniae = experiment: Antimicrobial activity against Streptococcus pneumoniae MTCC 1936 assessed as absence of visible growth after 24 to 48 hrs by broth micro dilution method; assay type: functional
Clostridium tetani = experiment: Antimicrobial activity against Clostridium tetani MTCC 449 assessed as absence of visible growth after 24 to 48 hrs by broth micro dilution method; assay type: functional
Aspergillus fumigatus = experiment: Antimicrobial activity against Aspergillus fumigatus MTCC 3008 assessed as absence of visible growth after 24 to 48 hrs by broth micro dilution method; assay type: functional
Outline: (§1)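 Fungal broth microdilution following NCCLS, in Sabouraud dextrose broth, with compounds diluted from DMSO and inoculum adjusted to 10⁸ CFU/mL by turbidity. Growth read at 24 and 48 h. MIC is the highest dilution preventing turbidity after spot subculture. Griseofulvin and nystatin were the references.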

Candida albicans = experiment: Antimicrobial activity against Candida albicans MTCC 227 assessed as absence of visible growth after 24 to 48 hrs by broth micro dilution method; assay type: functional; outline: as §1
Plasmodium falciparum = experiment: Antimalarial activity against chloroquine ane quinine-sensitive ring stage of Plasmodium falciparum assessed as inhibition of parasite growth after 48 hrs; assay type: functional, organism-based
Outline: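 P. falciparum field strain from a Surat hospital, cultured by a modified Trager–Jensen method and synchronized with 5% D-sorbitol at ring stage. Rings at 1–2% parasitaemia and 2.5% haematocrit in hypoxanthine-free RPMI-1640 with 10% human plasma. Exposed to 7 concentrations, diluted from DMSO stocks, for one 48 h cycle at 37 °C. Growth inhibition % measured; IC50 by interpolation; duplicate runs, mean reported.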

[1] = test system: Mycobacterium tuberculosis; experiment: Antituberculosis activity against Mycobacterium tuberculosis H37Rv assessed as inhibition of colony formation at 250 ug/ml after 4 weeks of incubation; assay type: functional; conditions: 672 h

Compound	MIC (Escherichia coli) [µg/mL]	MIC (Bacillus subtilis) [µg/mL]	MIC (Vibrio cholerae) [µg/mL]	MIC (Salmonella typhi) [µg/mL]	MIC (Streptococcus pneumoniae) [µg/mL]	MIC (Clostridium tetani) [µg/mL]	MIC (Aspergillus fumigatus) [µg/mL]	MIC (Candida albicans) [µg/mL]	IC50 (Plasmodium falciparum) [µg/mL]	inhibition at 250 µg/mL [1] [%]
O=C(N[C@H](CO)[C@H](O)c1ccc([N+](=O)[O-])cc1)C(Cl)Cl [CHLORAMPHENICOL]	50 (≈ 155 µM)	50 (≈ 155 µM)	50 (≈ 155 µM)	50 (≈ 155 µM)	50 (≈ 155 µM)	50 (≈ 155 µM)	–	–	–	–
COC1=CC(=O)C[C@@H](C)[C@]12Oc1c(Cl)c(OC)cc(OC)c1C2=O [GRISEOFULVIN]	–	–	–	–	–	–	100 (≈ 283 µM)	500 (≈ 1420 µM)	–	–
COc1ccc(N2N=C(c3ccc(F)cc3)CC2c2c(C)nn(-c3ccccc3)c2Oc2ccc(F)cc2)cc1 (stereo not drawn)	500 (≈ 932 µM)	62.5 (≈ 116 µM)	100 (≈ 186 µM)	500 (≈ 932 µM)	125 (≈ 233 µM)	200 (≈ 373 µM)	250 (≈ 466 µM)	500 (≈ 932 µM)	0.25 (≈ 0.466 µM)	74
COc1ccc(N2N=C(c3ccc(F)cc3)CC2c2c(C)nn(-c3ccccc3)c2Oc2cccc(F)c2)cc1 (stereo not drawn)	500 (≈ 932 µM)	200 (≈ 373 µM)	200 (≈ 373 µM)	500 (≈ 932 µM)	100 (≈ 186 µM)	200 (≈ 373 µM)	> 1000	1000 (≈ 1860 µM)	0.57 (≈ 1.06 µM)	56
CO[C@H]1/C=C/O[C@@]2(C)Oc3c(C)c(O)c4c(O)c(c(/C=N/N5CCN(C)CC5)c(O)c4c3C2=O)NC(=O)/C(C)=C\C=C\[C@H](C)[C@H](O)[C@@H](C)[C@@H](O)[C@@H](C)[C@H](OC(C)=O)[C@@H]1C [RIFAMPIN]	–	–	–	–	–	–	–	–	–	98
CC1(C)S[C@@H]2[C@H](NC(=O)[C@H](N)c3ccccc3)C(=O)N2[C@H]1C(=O)O [AMPICILLIN]	100 (≈ 286 µM)	250 (≈ 715 µM)	100 (≈ 286 µM)	100 (≈ 286 µM)	100 (≈ 286 µM)	250 (≈ 715 µM)	–	–	–	–
Cc1nn(-c2ccccc2)c(Oc2ccc(F)cc2)c1C1CC(c2ccc(F)cc2)=NN1c1ccc(F)cc1 (stereo not drawn)	500 (≈ 953 µM)	500 (≈ 953 µM)	200 (≈ 381 µM)	250 (≈ 477 µM)	100 (≈ 191 µM)	250 (≈ 477 µM)	> 1000	200 (≈ 381 µM)	0.022 (≈ 0.0419 µM)	40
NYSTATIN	–	–	–	–	–	–	100	100	–	–
Cc1nn(-c2ccccc2)c(Oc2ccccc2F)c1C1CC(c2ccc(F)cc2)=NN1c1ccc(Br)cc1 (stereo not drawn)	100 (≈ 171 µM)	200 (≈ 342 µM)	500 (≈ 854 µM)	200 (≈ 342 µM)	250 (≈ 427 µM)	500 (≈ 854 µM)	1000 (≈ 1710 µM)	250 (≈ 427 µM)	0.088 (≈ 0.15 µM)	94
COc1ccc(N2N=C(c3ccc(F)cc3)CC2c2c(C)nn(-c3ccccc3)c2Oc2cccc(C(F)(F)F)c2)cc1 (stereo not drawn)	100 (≈ 170 µM)	100 (≈ 170 µM)	250 (≈ 426 µM)	100 (≈ 170 µM)	200 (≈ 341 µM)	200 (≈ 341 µM)	500 (≈ 852 µM)	250 (≈ 426 µM)	0.3 (≈ 0.511 µM)	52
Cc1nn(-c2ccccc2)c(Oc2ccc(F)cc2)c1C1CC(c2ccc(F)cc2)=NN1c1ccc(Br)cc1 (stereo not drawn)	200 (≈ 342 µM)	500 (≈ 854 µM)	500 (≈ 854 µM)	200 (≈ 342 µM)	500 (≈ 854 µM)	125 (≈ 214 µM)	> 1000	500 (≈ 854 µM)	0.025 (≈ 0.0427 µM)	96
O=C(O)c1cn(C2CC2)c2cc(N3CCNCC3)c(F)cc2c1=O [CIPROFLOXACIN]	25 (≈ 75.4 µM)	–	25 (≈ 75.4 µM)	25 (≈ 75.4 µM)	25 (≈ 75.4 µM)	–	–	–	–	–
Cc1nn(-c2ccccc2)c(Oc2cccc(F)c2)c1C1CC(c2ccc(F)cc2)=NN1c1ccc(Br)cc1 (stereo not drawn)	500 (≈ 854 µM)	250 (≈ 427 µM)	125 (≈ 214 µM)	200 (≈ 342 µM)	500 (≈ 854 µM)	250 (≈ 427 µM)	> 1000	250 (≈ 427 µM)	0.06 (≈ 0.102 µM)	56
COc1ccc(N2N=C(c3ccc(F)cc3)CC2c2c(C)nn(-c3ccccc3)c2Oc2ccccc2F)cc1 (stereo not drawn)	500 (≈ 932 µM)	100 (≈ 186 µM)	500 (≈ 932 µM)	500 (≈ 932 µM)	500 (≈ 932 µM)	500 (≈ 932 µM)	250 (≈ 466 µM)	500 (≈ 932 µM)	0.65 (≈ 1.21 µM)	22
C=C[C@H]1CN2CC[C@H]1C[C@H]2[C@H](O)c1ccnc2ccc(OC)cc12 [QUININE]	–	–	–	–	–	–	–	–	0.268 (≈ 0.826 µM)	–
Cc1nn(-c2ccccc2)c(Oc2cccc(C(F)(F)F)c2)c1C1CC(c2ccc(F)cc2)=NN1c1ccc(Br)cc1 (stereo not drawn)	250 (≈ 393 µM)	250 (≈ 393 µM)	250 (≈ 393 µM)	200 (≈ 315 µM)	500 (≈ 787 µM)	250 (≈ 393 µM)	500 (≈ 787 µM)	1000 (≈ 1570 µM)	1.46 (≈ 2.3 µM)	91
CCn1cc(C(=O)O)c(=O)c2cc(F)c(N3CCNCC3)cc21 [NORFLOXACIN]	10 (≈ 31.3 µM)	100 (≈ 313 µM)	10 (≈ 31.3 µM)	10 (≈ 31.3 µM)	10 (≈ 31.3 µM)	50 (≈ 157 µM)	–	–	–	–
Cc1nn(-c2ccccc2)c(Oc2ccccc2F)c1C1CC(c2ccc(F)cc2)=NN1c1ccc(F)cc1 (stereo not drawn)	200 (≈ 381 µM)	500 (≈ 953 µM)	250 (≈ 477 µM)	250 (≈ 477 µM)	250 (≈ 477 µM)	250 (≈ 477 µM)	100 (≈ 191 µM)	1000 (≈ 1910 µM)	0.025 (≈ 0.0477 µM)	10
